The source made the active and inactive calls. The rule behind the calls is not given here.
How the values were obtained:
[1] = Selectivity index, ratio of EC50 for mouse NIH/3T3 cells to EC50 for Trypanosoma cruzi trypomastigote; type: toxicity, cell-based, NIH3T3; details: read-out: Ratio EC50
NIH3T3 = experiment: Cytotoxicity against mouse NIH/3T3 cells; type: cell-based
In short: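 Counterscreen on uninfected NIH 3T3 cells grown in DMEM with 10% FBS at 37 °C and 5% CO₂, run alongside the 96 h infection assay. EC50 is the mean of three independent experiments performed on different days.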

Trypanosoma cruzi [2] = experiment: Antitrypanosomal activity against Trypanosoma cruzi trypomastigote infected in mouse NIH/3T3 cells after 96 hrs by luciferase reporter gene assay; details: NIH/3T3, 96 h
[3] = target: Sterol 14-alpha demethylase (Trypanosoma cruzi (strain CL Brener), UniProt Q7Z1V1); experiment: Binding affinity to Trypanosoma cruzi recombinant full length CYP51 by spectrophotometric analysis
In short: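 Purified full-length T. cruzi CYP51 (2 μM) was titrated with ligand at 0.5–10 μM, recording type 2 difference spectra at 350–450 nm, 25 °C. Apparent Kd came from ΔA425–390 versus free ligand, fitted to a rectangular hyperbola.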

Caco-2 = experiment: Permeability across human Caco2 cells; type: ADME, cell-based
hERG (KCNH2) [4] = target: T1, hERG (KCNH2) (Homo sapiens, UniProt Q12809); experiment: Inhibition of human ERG at 10 uM relative to control
hERG (KCNH2) [5] = target: T1, hERG (KCNH2); experiment: Inhibition of human ERG at 1 uM relative to control
Plasma [6] = experiment: Metabolic stability in human plasma after 1 to 4 hrs; type: ADME, cell-free
Plasma [7] = experiment: Plasma protein binding in human; type: ADME, cell-free
Plasma [8] = experiment: Metabolic stability in mouse plasma after 1 to 4 hrs; type: ADME, cell-free
Plasma [9] = experiment: Plasma protein binding in mouse; type: ADME, cell-free
[10] = Metabolic stability in human microsomes after 20 mins in presence of ketoconazole; type: ADME, Microsome
In short: (§1)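 Liver microsomes (human, mouse or rat), with or without CYP inhibitor. Read-out is percent of compound metabolized at 20 min.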

[11] = Metabolic stability in rat microsomes after 20 mins in presence of ketoconazole; type: ADME, Microsome; in short: as §1
[12] = Metabolic stability in mouse microsomes after 20 mins in presence of ketoconazole; type: ADME, Microsome; in short: as §1
[13] = Metabolic stability in human microsomes after 20 mins in presence of quinidine; type: ADME, Microsome; in short: as §1
[14] = Metabolic stability in rat microsomes after 20 mins in presence of quinidine; type: ADME, Microsome; in short: as §1
[15] = Metabolic stability in mouse microsomes after 20 mins in presence of quinidine; type: ADME, Microsome; in short: as §1
[16] = Metabolic stability in human microsomes after 20 mins; type: ADME, Microsome; details: read-out: Stability; in short: as §1
[17] = Metabolic stability in rat microsomes after 20 mins; type: ADME, Microsome; details: read-out: Stability; in short: as §1
Trypanosoma cruzi [18] = experiment: Antitrypanosomal activity against Trypanosoma cruzi trypomastigote infected in mouse NIH/3T3 cells at 0.4 uM incubated for 3 days post infection by DAPI-staining based immunofluorescence assay; type: functional, organism-based; details: NIH3T3
In short: (§2)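 NIH-3T3 cells on coverslips were infected 2 h with trypomastigotes (Tulahuen β-gal or Y luciferase), washed, then given drug for 3 days. Cells were fixed in 4% paraformaldehyde, permeabilised with Triton X-100 and stained with rabbit anti-T. cruzi (1:2000) plus Alexa 488 secondary and DAPI. Imaged at 60× oil, 50 fields per condition.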

Trypanosoma cruzi [19] = experiment: Antitrypanosomal activity against Trypanosoma cruzi Y infected in […] cells after 24 hrs by luciferase reporter gene assay; type: functional, organism-based
In short: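 Y strain expressing firefly luciferase, trypomastigotes from LLC-MK2 cultures, infecting NIH/3T3 host cells (50 000 cells and 50 000 parasites per well). Drug added at infection (top 50 μM, DMSO <0.5%, duplicates) and washed out at 24, 48 or 72 h. D-luciferin at 150 μg/mL final added at 96 h, luminescence read 1 s. EC50 relative to 4 μM amphotericin B maximal inhibition.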

Trypanosoma cruzi [20] = experiment: Antitrypanosomal activity against Trypanosoma cruzi Tulahuen […] after 24 hrs by beta-galactosidase reporter gene assay; type: functional, organism-based; details: LLC-MK2
[21] = Metabolic stability in mouse microsomes after 20 mins; type: ADME, Microsome; details: read-out: Stability; in short: as §1
Trypanosoma cruzi [22] = experiment: Antitrypanosomal activity against Trypanosoma cruzi trypomastigote infected in mouse NIH/3T3 cells at 9.5 uM incubated for 3 days post infection by DAPI-staining based immunofluorescence assay; type: functional, organism-based; details: NIH3T3; in short: as §2
Trypanosoma cruzi [23] = experiment: Antitrypanosomal activity against Trypanosoma cruzi Y infected in mouse NIH/3T3 cells after 48 to 72 hrs by luciferase reporter gene assay
Trypanosoma cruzi [24] = experiment: Antitrypanosomal activity against Trypanosoma cruzi Tulahuen infected in mouse NIH/3T3 cells after 48 to 72 hrs by beta-galactosidase reporter gene assay

Chain of Sterol 14-alpha demethylase (Q7Z1V1 whole entry): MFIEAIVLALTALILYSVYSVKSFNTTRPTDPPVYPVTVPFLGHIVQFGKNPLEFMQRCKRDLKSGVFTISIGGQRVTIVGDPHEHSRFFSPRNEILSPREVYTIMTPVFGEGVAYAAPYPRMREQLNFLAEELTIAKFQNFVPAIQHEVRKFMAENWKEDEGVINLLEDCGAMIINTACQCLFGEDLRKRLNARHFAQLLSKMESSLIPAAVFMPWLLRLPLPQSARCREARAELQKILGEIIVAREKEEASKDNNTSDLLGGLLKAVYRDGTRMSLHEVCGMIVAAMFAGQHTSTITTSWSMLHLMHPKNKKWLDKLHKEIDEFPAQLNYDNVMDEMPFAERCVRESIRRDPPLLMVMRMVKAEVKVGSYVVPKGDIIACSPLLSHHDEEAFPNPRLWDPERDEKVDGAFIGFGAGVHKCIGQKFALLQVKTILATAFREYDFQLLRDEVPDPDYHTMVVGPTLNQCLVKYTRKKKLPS
T1 sequence (Q12809 whole entry): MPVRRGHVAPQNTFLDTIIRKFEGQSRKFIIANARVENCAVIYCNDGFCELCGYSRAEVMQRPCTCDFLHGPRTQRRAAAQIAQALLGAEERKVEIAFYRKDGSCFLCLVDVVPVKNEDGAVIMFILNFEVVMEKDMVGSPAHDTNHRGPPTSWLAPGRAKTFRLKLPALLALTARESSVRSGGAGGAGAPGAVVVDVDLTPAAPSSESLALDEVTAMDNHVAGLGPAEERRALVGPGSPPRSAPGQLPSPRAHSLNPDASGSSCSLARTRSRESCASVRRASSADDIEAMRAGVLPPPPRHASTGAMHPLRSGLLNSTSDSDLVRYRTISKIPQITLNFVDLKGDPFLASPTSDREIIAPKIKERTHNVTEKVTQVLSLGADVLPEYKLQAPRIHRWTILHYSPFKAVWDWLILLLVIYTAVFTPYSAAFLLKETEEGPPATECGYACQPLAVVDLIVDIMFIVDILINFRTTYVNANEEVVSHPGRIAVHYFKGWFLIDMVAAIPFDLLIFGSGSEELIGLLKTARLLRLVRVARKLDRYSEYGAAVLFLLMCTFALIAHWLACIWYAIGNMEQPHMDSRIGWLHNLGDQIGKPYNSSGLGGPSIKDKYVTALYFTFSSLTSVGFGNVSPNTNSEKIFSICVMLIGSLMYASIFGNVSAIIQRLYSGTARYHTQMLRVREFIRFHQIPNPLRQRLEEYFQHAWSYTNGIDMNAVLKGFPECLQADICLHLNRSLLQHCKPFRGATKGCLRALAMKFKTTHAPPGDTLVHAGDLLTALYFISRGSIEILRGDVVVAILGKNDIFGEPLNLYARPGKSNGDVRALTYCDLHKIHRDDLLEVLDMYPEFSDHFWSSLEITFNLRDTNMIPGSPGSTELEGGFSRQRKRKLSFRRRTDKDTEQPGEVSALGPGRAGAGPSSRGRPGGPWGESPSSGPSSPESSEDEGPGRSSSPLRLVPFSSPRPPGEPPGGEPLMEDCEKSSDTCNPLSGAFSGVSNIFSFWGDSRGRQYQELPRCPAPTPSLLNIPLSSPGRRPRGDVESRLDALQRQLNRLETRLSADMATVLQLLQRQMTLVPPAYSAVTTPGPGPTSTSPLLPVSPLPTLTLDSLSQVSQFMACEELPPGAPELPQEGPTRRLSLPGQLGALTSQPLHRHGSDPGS

Row | Compound | selectivity ratio [1] | EC50 (NIH3T3) [µM] | EC50 (Trypanosoma cruzi [2]) [µM] | further results
1 | Clc1ccc(CCOc2cccc(Cn3ccnc3)c2)cc1 | 134 | 71.1 | 0.53 | –
2 | c1ccc(-c2cccc(Oc3cccc(Cn4ccnc4)c3)c2)cc1 | 121 | 34 | 0.282 | –
3 | O=C(Nc1cccc(Cl)c1)Nc1ccccc1-n1ccnc1 | – | – | 0.461 | –
4 | Cc1nnc(-c2cccc(Oc3cc(C)c(Cl)c(C)c3)c2)o1 | – | 46.1 | 14.1 | –
5 | Cc1cc(Oc2cccc(Cn3cccn3)c2)cc(C)c1Cl | – | > 100 | 2.8 | –
6 | Cc1cc(OCCCCCn2ccnc2)cc(C)c1Cl | – | – | 0.0025 | –
7 | Cc1ccccc1Oc1cccc(Cn2ccnc2)c1 | 112 | 79.3 | 0.711 | Kd [3]: 0.18 µM
8 | Cc1cc(Oc2cccc(Cn3ncc4ccccc43)c2)cc(C)c1Cl | – | > 100 | 13.4 | –
9 | Cc1cccc(Oc2cccc(Cn3ccnc3)c2)c1 | 238 | 78.7 | 0.33 | –
10 | Cc1cc(OCCCCn2ccnc2)cc(C)c1Cl | – | – | 0.0051 | –
11 | Cc1cc(Oc2cccc(Cn3cncn3)c2)cc(C)c1Cl | – | 75.9 | 1.1 | –
12 | Cc1cc(Oc2cccc(Cn3nccn3)c2)cc(C)c1Cl | – | > 100 | 5.4 | –
13 | Cc1cc(Oc2cccc(CN3CCN(C)CC3)c2)cc(C)c1Cl | – | 29.7 | 6.2 | –
14 | O=C(N[C@@H](Cn1ccnc1)c1ccccc1)c1ccc(-c2ccc(Cl)cc2)cc1 | – | – | – | Kd [3]: 0.07 µM
15 | Cc1cc(Oc2cccc(Cn3ccnn3)c2)cc(C)c1Cl | – | 66.8 | 1.1 | –
16 | Cc1cc(Oc2cccc(Cn3cnnc3)c2)cc(C)c1Cl | – | > 100 | 11.2 | –
17 | Cc1cc(Oc2cccc(Cn3cc4ccccc4n3)c2)cc(C)c1Cl | – | > 100 | 9.8 | –

Row | Compound | selectivity ratio [1] | EC50 (NIH3T3) [µM] | EC50 (Trypanosoma cruzi [2]) [µM] | further results
18 | Cc1nnc(Cc2cccc(Oc3cc(C)c(Cl)c(C)c3)c2)o1 | – | 6.2 | 3.4 | –
19 | Cc1cc(Oc2cccc(CN3CCOCC3)c2)cc(C)c1Cl | – | > 100 | 3.7 | –
20 | Cc1cc(C)cc(Oc2cccc(Cn3ccnc3)c2)c1 | > 300 | > 100 | 0.33 | –
21 | Clc1ccc(COc2cccc(Cn3ccnc3)c2)cc1 | 1810 | 76.2 | 0.042 | –
22 | Cc1cc(Oc2cccc(Cn3ccnc3)c2)cc(C)c1Cl | 169 | 13.5 | 0.08 | Kd [3]: 0.067 µM; permeability (Caco-2): 20.97 ×10⁻⁶ cm/s; inhibition at 10 µM (hERG (KCNH2) [4]): 94%; inhibition at 1 µM (hERG (KCNH2) [5]): 19%; Stability (Plasma [6]): -9.7%; PPB (Plasma [7]): > 99.8%; Stability (Plasma [8]): 4%; PPB (Plasma [9]): > 99.8%; Stability [10]: Stable; Stability [11]: Stable; Stability [12]: Stable; Stability [13]: Stable; Stability [14]: Stable; Stability [15]: Stable; remaining at 20 min [16]: 39%; remaining at 20 min [17]: 36%; Activity (Trypanosoma cruzi [18]): Active; Activity (Trypanosoma cruzi [19]): Active; Activity (Trypanosoma cruzi [20]): Active; remaining at 20 min [21]: 29%
23 | Cc1cc(Oc2cccc(Cn3ccc4ccccc43)c2)cc(C)c1Cl | – | > 100 | 10.7 | –
24 | Clc1ccc(Oc2cccc(Cn3ccnc3)c2)cc1 | > 150 | > 100 | 0.65 | –
25 | Cc1nnc(-c2cccc(Oc3cc(C)c(Cl)c(C)c3)c2)s1 | – | > 100 | 12.3 | –
26 | c1ccc(Oc2cccc(Cn3ccnc3)c2)cc1 | > 60 | > 100 | 1.63 | –
27 | Cc1cc(Oc2cccc(Cn3cnc4ccccc43)c2)cc(C)c1Cl | – | 40 | 3.7 | –
28 | COc1cccc(Nc2cccc(Cn3ccnc3)c2)c1 | > 500 | > 100 | 0.167 | Kd [3]: 0.21 µM
29 | Cc1nnc(Cc2cccc(Oc3cc(C)c(Cl)c(C)c3)c2)s1 | – | 3.8 | 2.2 | –
30 | Cc1cccc(OCCCCCn2ccnc2)c1 | – | – | 0.443 | –
31 | O=C(Cn1ccnc1[N+](=O)[O-])NCc1ccccc1 [BENZNIDAZOLE] | – | > 50 | 1.9 | Activity (Trypanosoma cruzi [22]): Active; Activity (Trypanosoma cruzi [23]): Active; Activity (Trypanosoma cruzi [24]): Active
32 | Cc1cc([N+](=O)[O-])ccc1Nc1cccc(Cn2ccnc2)c1 | > 1000 | > 100 | 0.072 | –
33 | Cc1cc(OCCCCCCn2ccnc2)cc(C)c1Cl | – | – | 0.023 | –

From ChEMBL document CHEMBL2321803, “Antitrypanosomal lead discovery: identification of a ligand-efficient inhibitor of Trypanosoma cruzi CYP51 and parasite growth” (J Med Chem, 2013)
